Assay outcomes deposited in PubChem by several laboratories.
ALR H2O2 inh: inhibitors of human ALR sulfhydryl oxidase, primary screen, biochemical, H2O2 detection, HRP-luminol luminescence, single point; FAD-linked sulfhydryl oxidase ALR (Homo sapiens), P55789; purified ALR, DTT oxidation; inhibition, % (no concentration beside the values); 290,000 compounds, 3.8% hits;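 active means mean replicate inhibition above about 79%, with every replicate also reaching it, limit read from the data; inconclusive means only one of the two criteria met; inactive means mean below limit and not every replicate reaching it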
NLRP3 yeast inh: NALP3 inflammasome inhibitors in reconstituted yeast, primary screen, luminescence, uHTS; Yeast reconstituted NLRP3/ASC/caspase-1, beta-gal luminescence, 24 h; inhibition, % at 10 µM; AID 2825, 2010; 330,000 compounds, 0.39% hits;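 active means inhibition of 50% or more; inactive means inhibition below 50%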
UCH37 DUB inh: inhibitors of human UCH37 deubiquitinase, primary screen, biochemical, Ub-AMC cleavage, fluorescence; Ubiquitin carboxyl-terminal hydrolase isozyme L5 (Homo sapiens), Q9Y5K5; purified proteasome/UCH37; inhibition, % (no concentration beside the values); 330,000 compounds, 0.33% hits; AID 588478, 2011;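 active means mean inhibition over replicate wells above about 20%, limit read from the data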
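Reagent: Ub-AMC substrate; assay system: Proteasome-associated human UCH37 deubiquitinase; controls: no-proteasome and no-compound wells; read-out: % inhibition of Ub-AMC cleavage fluorescence; timing: 30 min preincubation with enzyme, 25 min cleavage at room temperature; signal: AMC fluorescence from Ub-AMC cleavage, excitation 355 nm, emission 460 nm; buffer or medium: Tris-HCl pH 7.4 plus ovalbumin, ATP-MgCl2, DTT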
ATG4B inhibitor: ATG4B protease inhibitors, primary screen, biochemical, fluorescence, uHTS; ATG4B cleavage of LC3-PLA2, NBD-HPC fluorescence, 1 h; inhibition, % at 8.33 µM; 340,000 compounds, 0.51% hits; in the data active means inhibition above about 40%
Target sequence (Q9Y4P1 whole entry, looked up): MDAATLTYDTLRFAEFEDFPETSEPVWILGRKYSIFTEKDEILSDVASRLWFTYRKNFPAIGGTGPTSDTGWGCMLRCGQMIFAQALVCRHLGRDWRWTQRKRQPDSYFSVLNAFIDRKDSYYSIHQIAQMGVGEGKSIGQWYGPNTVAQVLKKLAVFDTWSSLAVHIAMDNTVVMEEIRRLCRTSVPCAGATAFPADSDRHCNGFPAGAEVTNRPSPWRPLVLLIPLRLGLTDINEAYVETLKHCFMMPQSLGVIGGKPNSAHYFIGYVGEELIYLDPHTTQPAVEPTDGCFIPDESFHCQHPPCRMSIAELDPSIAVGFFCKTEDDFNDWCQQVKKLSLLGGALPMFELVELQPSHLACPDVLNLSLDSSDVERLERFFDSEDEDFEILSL
Calb FLC: C. albicans growth inhibition with fluconazole, primary screen, CaCi-2 strain, Alamar Blue fluorescence; C. albicans CaCi-2 (fluconazole-resistant clinical isolate) + fluconazole, 48 h; growth inhibition, % (concentration not given with the values); 300,000 compounds, 0.57% hits; AID 1979, 2009;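 active means growth inhibition above about 58% in most replicates, limit read from the data, passing the limit was not always enough; inconclusive means exactly half the replicates above a set limit; inactive means most replicates below a set limit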;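 further: all wells also contain fluconazole at 8 µg/ml as a sub-toxic cotreatment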
NALP1 inh: NALP1 inflammasome inhibitors in reconstituted yeast, colorimetric, S. cerevisiae, triplicate retest; S. cerevisiae NALP1/ASC/caspase-1 growth, X-gal OD620, 72 h; inhibition, % at 10 µM; 280,000 compounds, 0.61% hits; AID 2071, 2009; in the data active means inhibition mostly above about 24%, no sharp cut-off; inactive means mostly below about 32%
ATG4B confirm: ATG4B protease inhibitors, retest, confirmation, biochemical, fluorescence, single concentration; shares compounds with ATG4B inhibitor; ATG4B protease fluorescent substrate cleavage assay; inhibition, % at 8.33 µM; 320 compounds, 92% hits; AID 504757, 2011; in the data active means inhibition above about 39%
PLA2 ctr: PLA2 enzyme inhibition, counter-screen for ATG4B inhibitor project, biochemical, single concentration, uHTS hits. shares compounds with ATG4B inhibitor. purified PLA2, NBD-C6-HPC fluorescence, 45 min. inhibition, % at 8.33 µM. 1,600 compounds, 66% hits; in the data active means inhibition above about 50%
Target sequence (P04054 whole entry, looked up): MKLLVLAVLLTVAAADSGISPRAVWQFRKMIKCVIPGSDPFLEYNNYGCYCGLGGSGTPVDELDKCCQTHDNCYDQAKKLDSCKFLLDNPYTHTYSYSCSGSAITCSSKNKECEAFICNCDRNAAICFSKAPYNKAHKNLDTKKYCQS
Hits are given with their value; - = inactive; ? = inconclusive; . = not tested or not shown; ! = not confirmed by another sample. Rows were chosen to be rich in hits. Some 4.8% of all compounds tested hit in one or more screens of this group.

SMILES | ALR H2O2 inh | NLRP3 yeast inh | UCH37 DUB inh | ATG4B inhibitor | Calb FLC | NALP1 inh | PLA2 ctr | others
NC(=NOC(=O)c1ccc(Br)cc1)c1cccc([N+](=O)[O-])c1 | . | . | - | . | . | . | .
COc1ccc(-c2cc(C(F)(F)F)nc(S(C)(=O)=O)n2)cc1 | . | - | - | - | - | - | .
COc1ccccc1CNC(=O)CC(C)=NNC(=O)Cc1ccc(OC)c(OC)c1 | . | . | - | . | . | . | .
Cc1nn(Cc2c(F)c(F)c(F)c(F)c2F)c(C)c1NC(=O)c1ccc(COc2cc(Cl)ccc2Cl)cc1 | - | - | - | 62 | - | - | - | ATG4B confirm=44
O=C(O)c1cc(-c2ccco2)nc2ccc(Br)cc12 | 98 | - | - | 78! | - | - | - | ATG4B confirm=65
Nc1c(C(=O)Nc2ccc3c(c2)OCCO3)nnn1Cc1cccc(Br)c1 | - | - | - | 41 | - | . | -
[S-]C(=Nc1ccc(Cl)cc1)N[n+]1ccccc1 | - | - | - | - | - | - | .
CCOC(=O)C1=C(C)N=c2sc(=Cc3ccc(OCC(=O)O)cc3)c(=O)n2C1c1ccc(F)cc1 (configuration not stated) | . | . | - | . | . | . | .
COc1ccc(-c2csc(NC(=O)c3ccccc3NS(=O)(=O)c3ccc(C)cc3)n2)cc1 | - | - | - | 74 | - | - | 68
COc1ccc(CNc2ccc3c(c2)nc(C)n3C)cc1OC | - | - | - | - | - | - | .
CCc1nc(-n2[nH]c(=O)c3ccccc3c2=O)c2c3c(sc2n1)CCCC3 | . | - | - | - | - | . | .
O=C1OC(c2ccccc2)=N/C1=C/c1cccc(OC(=O)c2cccs2)c1 | - | - | - | - | - | . | .
CCOC(=O)c1c(C)[nH]c(C)c1C(=O)CSc1nc2ccccc2c(=O)n1-c1ccc(CC)cc1 | - | - | - | 52 | - | - | 66
O=C(N/N=C/c1coc2ccccc2c1=O)c1cn(-c2ccccc2)nc1-c1ccccc1 | . | - | . | 92 | - | - | 94
COc1ccc(Br)cc1/C=C(\C(=O)O)c1ccc(S(=O)(=O)N2CCCCC2)s1 | . | - | - | 84 | . | . | 87
COc1ccc(OC)c(C=NNC(=O)c2ccc(=O)[nH]n2)c1 | . | . | - | . | . | . | .
COc1ccc(/C=C2\SC(=S)N(CCCC(=O)NNC(=O)c3ccccc3O)C2=O)cc1 | - | - | . | 49 | - | - | -
Cc1ccccc1NC(=O)/C(=C/c1ccccc1)c1ccccc1 | - | - | - | 43 | - | - | - | ATG4B confirm=65
O=[N+]([O-])c1ccc(N/N=C/c2c[nH]c3ccccc23)c(S(=O)(=O)Nc2ccc(Cl)cc2)c1 | - | - | . | 42 | - | - | 53
O=C(CN1CC[n+]2c(-c3cccs3)csc21)c1ccc(-c2ccccc2)cc1 | - | - | - | - | - | - | .
COc1cccc(NS(=O)(=O)c2ccc3c(c2)C2C=CCC2C(c2ccc(C(=O)O)cc2)N3)c1 (configuration not stated) | - | . | - | 67 | - | - | - | ATG4B confirm=62
CN1CCc2nc3sc(C(=O)C45CC6CC(CC(C6)C4)C5)c(N)c3cc2C1 | - | - | - | 45 | . | - | -
Cc1c(C(=O)Nc2ccccc2[N+](=O)[O-])csc1-c1ccccc1 | . | - | - | 59 | - | - | -
COc1ccc(C(=O)NN=c2oc3ccccc3cc2C(N)=O)cc1 | . | . | - | . | . | . | .
Cc1cccc(OCC(=O)NCC(=O)NN=Cc2ccccc2)c1 | . | . | - | . | . | . | .
SMILES | ALR H2O2 inh | NLRP3 yeast inh | UCH37 DUB inh | ATG4B inhibitor | Calb FLC | NALP1 inh | PLA2 ctr | others
O=C(O)c1ccccc1C(=O)Nc1nc(-c2ccc3ccccc3c2)cs1 | - | - | - | 83 | - | - | 84
O=C(O)c1cc(NN=Nc2cccc([N+](=O)[O-])c2)cc([N+](=O)[O-])c1 | - | - | - | 83 | - | - | 87
CCOc1ccc(-n2nnnc2SCC(=O)c2ccccc2)cc1 | - | - | - | 41 | - | - | 51
COc1ccc(N2CCN(C(CNC(=O)C(=O)NCCc3c[nH]c4ccccc34)c3ccco3)CC2)cc1 (configuration not stated) | - | - | - | - | - | - | .
CCn1c(SCc2ccccc2Cl)nc2nc3c(cc2c1=O)CCCC3 | . | . | - | 40 | - | - | - | ATG4B confirm=66
Cc1cccc(C)c1NC(=O)CN1C(=O)S/C(=C\c2cccn2-c2cccc(C(=O)O)c2)C1=O | - | - | - | 47 | - | - | -
CN(C)N=Cc1ccc(OC(=O)c2cccc([N+](=O)[O-])c2)cc1 | . | . | - | . | . | . | .
OC(CN1c2ccccc2Sc2ccccc21)Cn1nnc2ccccc21 (configuration not stated) | 98 | - | - | 44 | - | - | 65
Nc1nonc1C(=O)NCCN=Cc1cc(Cc2ccccc2)cc(Br)c1O | - | - | - | 86 | - | - | 72
Cc1nn(Cc2c(F)c(F)c(F)c(F)c2F)c(C)c1NC(=O)c1ccc(COc2ccccc2Cl)o1 | - | - | - | 68 | - | - | 79
CC1CCc2c(sc(Nc3nc4c(F)cccc4s3)c2C(N)=O)C1 (configuration not stated) | - | - | - | 41 | - | - | -
CSCc1c(C(=O)N2CCCc3ccccc32)oc2ccccc12 | - | - | - | 61 | . | . | 78
CCCn1c(N)c(C(=O)CSc2nnc(N)s2)c(=O)[nH]c1=O | - | - | - | - | . | . | .
Cc1ccc(S(=O)(=O)N2CCN(C(=O)CCC(=O)NCc3cccc(C(F)(F)F)c3)CC2)cc1 | - | - | - | 71 | - | . | 78
Cn1c(SCC(=O)Nc2nc3ccccc3s2)nnc1-c1ccccc1 | - | - | - | - | . | - | .
COC(=O)c1ccc(C)cc1 | . | - | - | - | . | . | .
O=C1c2ccccc2C(=O)N1c1nc(-c2cccs2)cs1 | - | - | - | 59 | - | - | 64
Brc1cc2c(cc1C=NNc1nc(N3CCCC3)nc(N3CCOCC3)n1)OCO2 | . | . | - | . | . | . | .
Cc1ccc(C(=O)O)cc1N=Cc1cc(Br)cc(Br)c1O | - | . | - | 44 | - | 70 | - | ATG4B confirm=59
COCCNC(=O)C(=O)NN=C(C)CC(=O)Nc1ccc2c(c1)OCO2 | . | . | - | . | . | . | .
COc1cccc(C=NNC(=O)CN2C(=O)NC3NC(=O)NC32)c1 (configuration not stated) | . | . | - | . | . | . | .
c1ccc(CNc2ccccn2)cc1 | - | - | - | - | - | - | .
